{"source": "ChEMBL document CHEMBL6071151", "about": "“Discovery of Inhibitors Targeting Protein-Protein Interaction between Bacterial RNA Polymerase and NusG as Novel Antimicrobials” (J Med Chem, 2024)", "key": {"Bacillus subtilis [1]": {"tested_on": "Bacillus subtilis", "test": "Antibacterial activity against Bacillus Subtilis assessed as bacterial transcription by measuring delocalization of GFP-tagged RpsB at 1 time MIC incubated for 30 mins by epifluorescence microscopy based analysis", "type": "functional, organism-based", "outline": "(§1)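 B. subtilis reporter strains expressing GFP fusions, grown overnight on selective LB agar at 37 °C, then overnight in LB with selective antibiotic and xylose, 37 °C, 180 rpm. Cells mounted on 1.2% agarose, imaged by epifluorescence with 100×/1.45 oil objective, FITC (525/50) filter.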"}, "[2]": {"tested_on": "Staphylococcus epidermidis", "test": "Antimicrobial activity against Staphylococcus epidermidis ATCC 12228 assessed as reduction in microbial growth measured after 20 hrs by CLSI based broth microdilution method", "type": "functional"}, "Staphylococcus aureus [3]": {"tested_on": "Staphylococcus aureus", "test": "Antimicrobial activity against Staphylococcus aureus ATCC 25923 assessed as reduction in bacterial growth at 4 to 16 times MIC measured over 6 hrs by time-kill assay relative to control", "type": "functional", "parameters": "scale not given: the % may be the effect or the level left", "outline": "(§2)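 S. aureus (ATCC 25923 or CA-MRSA USA300) in log phase suspended at about 1.5×10^6 CFU/mL in CA-MHB containing compound at multiples of MIC, with a drug-free broth control. Cultures held at 37 °C, aerobic, shaking at 180 rpm. Samples taken at 0, 2, 4 and 6 h, 10-fold diluted in PBS and spotted on Columbia blood agar. Colonies counted after overnight 37 °C as CFU/mL. Triplicate.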"}, "[4]": {"test": "Inhibition of Bacillus subtilis LgBiT-fused NusG/C-terminal SmBit fused […] CH protein-protein interaction using […] incubated for 20 mins by luminescence based analysis", "outline": "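Split-nanoluciferase competition assay with His-tagged proteins expressed in E. coli BL21(DE3) and Ni-purified. C-SmBiT-β'CH (250 nM in PBS) was preincubated with compound for 10 min at 37 °C. N-LgBiT-NusG (250 nM in PBS) was then added and incubated 10 min at 37 °C. Nano-Glo substrate was added and luminescence read. IC50 determined. Triplicate with technical repeats.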"}, "Staphylococcus aureus [5]": {"tested_on": "Staphylococcus aureus", "test": "Antimicrobial activity against Staphylococcus aureus ATCC 25923 measuring eradication of bacteria at 4 to 16 times MIC measured over 6 hrs by time-kill assay", "type": "functional", "outline": "as §2"}, "Staphylococcus aureus [6]": {"tested_on": "Staphylococcus aureus", "test": "Antimicrobial activity against Staphylococcus aureus ATCC 25923 assessed as reduction in bacterial count below the detectable threshold at 4 to 16 times MIC measured within 2 hrs by time-kill assay", "type": "functional, organism-based"}, "Staphylococcus aureus [7]": {"tested_on": "Staphylococcus aureus", "test": "Antimicrobial activity against community-associated methicillin-resistant Staphylococcus aureus USA300 assessed as reduction in bacterial count at 1 times MIC measured after 4 to 6 hrs by time-kill assay", "type": "functional, organism-based", "details": "time 4-6 hrs", "outline": "as §2"}, "Acinetobacter baumannii": {"tested_on": "Acinetobacter baumannii", "test": "Antimicrobial activity against Acinetobacter baumannii ATCC 19606 assessed as reduction in microbial growth measured after 20 hrs by CLSI based broth microdilution method", "type": "functional", "outline": "(§3)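 Broth microdilution per CLSI in cation-adjusted Mueller-Hinton broth. Two-fold serial dilutions from 256 to 0.25 μg/mL, inoculum about 5 × 10⁵ CFU/mL. Read after 20 h at 37 °C. MIC is the lowest concentration with no visible growth. Run in duplicate.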"}, "[8]": {"tested_on": "Staphylococcus saprophyticus", "test": "Antimicrobial activity against Staphylococcus saprophyticus ATCC 15305 assessed as reduction in microbial growth measured after 20 hrs by CLSI based broth microdilution method", "type": "functional"}, "Escherichia coli [9]": {"tested_on": "Escherichia coli", "test": "Upregulation of cat gene transcription level in Escherichia coli K12 transformed with pSL103 at 1/8 to 1/4 times MIC measured after 30 mins", "type": "functional", "outline": "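Cells lysed with lysozyme in TE, total RNA extracted and reverse transcribed. cat transcript quantified by SYBR Green qPCR, 40 cycles, normalised to gyrB by ΔCT. Triplicates, unpaired t-test.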"}, "Streptococcus pneumoniae [10]": {"tested_on": "Streptococcus pneumoniae", "test": "Antimicrobial activity against Streptococcus pneumoniae clinical isolate CUHK-X02 assessed as reduction in microbial growth measured after 20 hrs by CLSI based broth microdilution method", "type": "functional"}, "Pseudomonas aeruginosa": {"tested_on": "Pseudomonas aeruginosa", "test": "Antimicrobial activity against Pseudomonas aeruginosa ATCC 27853 assessed as reduction in microbial growth measured after 20 hrs by CLSI based broth microdilution method", "type": "functional", "outline": "as §3"}, "Klebsiella pneumoniae": {"tested_on": "Klebsiella pneumoniae", "test": "Antimicrobial activity against Klebsiella pneumoniae ATCC 700603 assessed as reduction in microbial growth measured after 20 hrs by CLSI based broth microdilution method", "type": "functional", "outline": "as §3"}, "Staphylococcus aureus [11]": {"tested_on": "Staphylococcus aureus", "test": "Antimicrobial activity against Staphylococcus aureus ATCC 25923 assessed as inhibition of microbial growth at 1 times MIC measured after 2 hrs by time-kill assay", "type": "functional, organism-based"}, "Bacillus subtilis [12]": {"tested_on": "Bacillus subtilis", "test": "Antibacterial activity against Bacillus Subtilis assessed as bacterial transcription by measuring delocalization of NusG at 1 time MIC incubated for 30 mins by epifluorescence microscopy based analysis", "type": "functional, organism-based", "outline": "as §1"}, "Streptococcus pneumoniae [13]": {"tested_on": "Streptococcus pneumoniae", "test": "Antimicrobial activity against Streptococcus pneumoniae NP112 (NR-19213) assessed as reduction in microbial growth measured after 20 hrs by CLSI based broth microdilution method", "type": "functional"}, "Streptococcus pneumoniae [14]": {"tested_on": "Streptococcus pneumoniae", "test": "Antimicrobial activity against Streptococcus pneumoniae clinical isolate CUHK-X01 assessed as reduction in microbial growth measured after 20 hrs by CLSI based broth microdilution method", "type": "functional"}, "Streptococcus pneumoniae [15]": {"tested_on": "Streptococcus pneumoniae", "test": "Antimicrobial activity against Streptococcus pneumoniae ATCC 49619 assessed as reduction in microbial growth measured after 20 hrs by CLSI based broth microdilution method", "type": "functional"}, "Streptococcus pyogenes": {"tested_on": "Streptococcus pyogenes", "test": "Antimicrobial activity against Streptococcus pyogenes ATCC 19615 assessed as reduction in microbial growth measured after 20 hrs by CLSI based broth microdilution method", "type": "functional"}, "Streptococcus pneumoniae [16]": {"tested_on": "Streptococcus pneumoniae", "test": "Antimicrobial activity against Streptococcus pneumoniae clinical isolate CUHK-X03 assessed as reduction in microbial growth measured after 20 hrs by CLSI based broth microdilution method", "type": "functional"}, "Staphylococcus aureus [17]": {"tested_on": "Staphylococcus aureus", "test": "Antimicrobial activity against Staphylococcus aureus ATCC 25923 assessed as reduction in microbial growth measured after 20 hrs by CLSI based broth microdilution method", "type": "functional", "outline": "as §3"}, "Escherichia coli [18]": {"tested_on": "Escherichia coli", "test": "Antimicrobial activity against Escherichia coli K12 transformed with pSL103 assessed as reduction in bacterial growth measured after 30 mins", "type": "functional", "details": "K12, 0.5 h"}, "Streptococcus pneumoniae [19]": {"tested_on": "Streptococcus pneumoniae", "test": "Antimicrobial activity against Streptococcus pneumoniae TCH8431 (HM-145) assessed as reduction in microbial growth measured after 20 hrs by CLSI based broth microdilution method", "type": "functional"}, "Bacillus subtilis [20]": {"tested_on": "Bacillus subtilis", "test": "Antibacterial activity against Bacillus Subtilis assessed as bacterial transcription by measuring delocalization of GFP-tagged RpoC at 1 time MIC incubated for 30 mins by epifluorescence microscopy based analysis", "type": "functional, organism-based", "outline": "as §1"}, "Staphylococcus aureus [21]": {"tested_on": "Staphylococcus aureus", "test": "Antimicrobial activity against Staphylococcus aureus ATCC 25923 assessed as reduction in bacterial count at 1 times MIC measured after 4 to 6 hrs by time-kill assay", "type": "functional, organism-based", "details": "time 4-6 hrs"}, "Bacillus subtilis [22]": {"tested_on": "Bacillus subtilis", "test": "Antibacterial activity against Bacillus Subtilis assessed as bacterial transcription by measuring subcellular localization of MreB at 1 time MIC incubated for 30 mins by epifluorescence microscopy based analysis", "type": "functional, organism-based", "outline": "as §1"}, "Escherichia coli [23]": {"tested_on": "Escherichia coli", "test": "Antimicrobial activity against Escherichia coli ATCC 25922 assessed as reduction in microbial growth measured after 20 hrs by CLSI based broth microdilution method", "type": "functional", "outline": "as §3"}, "Streptococcus pneumoniae [24]": {"tested_on": "Streptococcus pneumoniae", "test": "Antimicrobial activity against Streptococcus pneumoniae clinical isolate CUHK-X04 assessed as reduction in microbial growth measured after 20 hrs by CLSI based broth microdilution method", "type": "functional"}, "Streptococcus agalactiae": {"tested_on": "Streptococcus agalactiae", "test": "Antimicrobial activity against Streptococcus agalactiae ATCC 12386 assessed as reduction in microbial growth measured after 20 hrs by CLSI based broth microdilution method", "type": "functional"}, "Staphylococcus aureus [25]": {"tested_on": "Staphylococcus aureus", "test": "Antimicrobial activity against community-associated methicillin-resistant Staphylococcus aureus USA300 assessed as reduction in bacterial count below the detectable threshold at 4 to 16 times MIC measured after 4 hrs by time-kill assay", "type": "functional, organism-based", "outline": "as §2"}, "Enterobacter cloacae": {"tested_on": "Enterobacter cloacae", "test": "Antimicrobial activity against Enterobacter cloacae ATCC 13047 assessed as reduction in microbial growth measured after 20 hrs by CLSI based broth microdilution method", "type": "functional", "outline": "as §3"}, "Staphylococcus aureus [26]": {"tested_on": "Staphylococcus aureus", "test": "Antimicrobial activity against Staphylococcus aureus ATCC 29213 assessed as reduction in microbial growth measured after 20 hrs by CLSI based broth microdilution method", "type": "functional", "outline": "as §3"}, "Staphylococcus aureus [27]": {"tested_on": "Staphylococcus aureus", "test": "Antimicrobial activity against community-associated methicillin-resistant Staphylococcus aureus USA300 assessed as inhibition of microbial growth at 1 times MIC measured after 2 hrs by time-kill assay", "type": "functional, organism-based", "outline": "as §2"}, "Enterococcus faecalis": {"tested_on": "Enterococcus faecalis", "test": "Antimicrobial activity against Enterococcus faecalis ATCC 19433 assessed as reduction in microbial growth measured after 20 hrs by CLSI based broth microdilution method", "type": "functional", "outline": "as §3"}}, "note": "Active and inactive are the calls of the source."}
{"smiles": "OC(CNCCNc1ccccc1C(F)(F)F)CSc1ccc(C(F)(F)F)cc1", "note": "(centres undefined)", "values": [{"measurement": "Activity", "setting": "Bacillus subtilis [1]", "result": "Active"}, {"measurement": "MIC", "setting": "[2]", "result": 8, "unit": "µg/mL"}, {"measurement": "Activity", "setting": "Staphylococcus aureus [3]", "result": 100, "unit": "%"}, {"measurement": "IC50", "setting": "[4]", "result": 142, "unit": "µM"}, {"measurement": "Activity", "setting": "Staphylococcus aureus [5]", "result": "<200", "unit": "CFU/ml"}, {"measurement": "Activity", "setting": "Staphylococcus aureus [6]", "result": "Active"}, {"measurement": "Activity", "setting": "Staphylococcus aureus [7]", "result": "Active"}, {"measurement": "MIC", "setting": "Acinetobacter baumannii", "result": "> 256", "unit": "µg/mL"}, {"measurement": "MIC", "setting": "[8]", "result": 2, "unit": "µg/mL"}, {"measurement": "Activity", "setting": "Escherichia coli [9]", "result": "Active"}, {"measurement": "MIC", "setting": "Streptococcus pneumoniae [10]", "result": 4, "unit": "µg/mL"}, {"measurement": "MIC", "setting": "Pseudomonas aeruginosa", "result": "> 256", "unit": "µg/mL"}, {"measurement": "MIC", "setting": "Klebsiella pneumoniae", "result": "> 256", "unit": "µg/mL"}, {"measurement": "Activity", "setting": "Staphylococcus aureus [11]", "result": "Active"}, {"measurement": "Activity", "setting": "Bacillus subtilis [12]", "result": "Active"}, {"measurement": "MIC", "setting": "Streptococcus pneumoniae [13]", "result": 4, "unit": "µg/mL"}, {"measurement": "MIC", "setting": "Streptococcus pneumoniae [14]", "result": 1, "unit": "µg/mL"}, {"measurement": "MIC", "setting": "Streptococcus pneumoniae [15]", "result": 1, "unit": "µg/mL"}, {"measurement": "MIC", "setting": "Streptococcus pyogenes", "result": 8, "unit": "µg/mL"}, {"measurement": "MIC", "setting": "Streptococcus pneumoniae [16]", "result": 8, "unit": "µg/mL"}, {"measurement": "MIC", "setting": "Staphylococcus aureus [17]", "result": 4, "unit": "µg/mL"}, {"measurement": "MIC", "setting": "Escherichia coli [18]", "result": 16, "unit": "µg/mL"}, {"measurement": "MIC", "setting": "Streptococcus pneumoniae [19]", "result": 2, "unit": "µg/mL"}, {"measurement": "Activity", "setting": "Bacillus subtilis [20]", "result": "Active"}, {"measurement": "Activity", "setting": "Staphylococcus aureus [21]", "result": "Active"}, {"measurement": "Activity", "setting": "Bacillus subtilis [22]", "result": "Active"}, {"measurement": "MIC", "setting": "Escherichia coli [23]", "result": 64, "unit": "µg/mL"}, {"measurement": "MIC", "setting": "Streptococcus pneumoniae [24]", "result": 2, "unit": "µg/mL"}, {"measurement": "MIC", "setting": "Streptococcus agalactiae", "result": 16, "unit": "µg/mL"}, {"measurement": "Activity", "setting": "Staphylococcus aureus [25]", "result": "Active"}, {"measurement": "MIC", "setting": "Enterobacter cloacae", "result": 32, "unit": "µg/mL"}, {"measurement": "MIC", "setting": "Staphylococcus aureus [26]", "result": 4, "unit": "µg/mL"}, {"measurement": "Activity", "setting": "Staphylococcus aureus [27]", "result": "Active"}, {"measurement": "MIC", "setting": "Enterococcus faecalis", "result": 8, "unit": "µg/mL"}]}
